Test results as given in ChEMBL document CHEMBL1130250, “NAcSDKP analogues resistant to angiotensin-converting enzyme” (J Med Chem, 1997).
Peptide text beside a SMILES is read from it. * marks the point of attachment. Pyrrolidide = C1CCN(*)C1

Experiments:
[1] = target: T1, Angiotensin-converting enzyme (Oryctolagus cuniculus) (UniProt P12822); test: In vitro stability of compound (0.5 uM) to inhibit NAcSDKP hydrolysis by rabbit lung Angiotensin I converting enzyme after 30 minutes incubation
T1 sequence (whole entry): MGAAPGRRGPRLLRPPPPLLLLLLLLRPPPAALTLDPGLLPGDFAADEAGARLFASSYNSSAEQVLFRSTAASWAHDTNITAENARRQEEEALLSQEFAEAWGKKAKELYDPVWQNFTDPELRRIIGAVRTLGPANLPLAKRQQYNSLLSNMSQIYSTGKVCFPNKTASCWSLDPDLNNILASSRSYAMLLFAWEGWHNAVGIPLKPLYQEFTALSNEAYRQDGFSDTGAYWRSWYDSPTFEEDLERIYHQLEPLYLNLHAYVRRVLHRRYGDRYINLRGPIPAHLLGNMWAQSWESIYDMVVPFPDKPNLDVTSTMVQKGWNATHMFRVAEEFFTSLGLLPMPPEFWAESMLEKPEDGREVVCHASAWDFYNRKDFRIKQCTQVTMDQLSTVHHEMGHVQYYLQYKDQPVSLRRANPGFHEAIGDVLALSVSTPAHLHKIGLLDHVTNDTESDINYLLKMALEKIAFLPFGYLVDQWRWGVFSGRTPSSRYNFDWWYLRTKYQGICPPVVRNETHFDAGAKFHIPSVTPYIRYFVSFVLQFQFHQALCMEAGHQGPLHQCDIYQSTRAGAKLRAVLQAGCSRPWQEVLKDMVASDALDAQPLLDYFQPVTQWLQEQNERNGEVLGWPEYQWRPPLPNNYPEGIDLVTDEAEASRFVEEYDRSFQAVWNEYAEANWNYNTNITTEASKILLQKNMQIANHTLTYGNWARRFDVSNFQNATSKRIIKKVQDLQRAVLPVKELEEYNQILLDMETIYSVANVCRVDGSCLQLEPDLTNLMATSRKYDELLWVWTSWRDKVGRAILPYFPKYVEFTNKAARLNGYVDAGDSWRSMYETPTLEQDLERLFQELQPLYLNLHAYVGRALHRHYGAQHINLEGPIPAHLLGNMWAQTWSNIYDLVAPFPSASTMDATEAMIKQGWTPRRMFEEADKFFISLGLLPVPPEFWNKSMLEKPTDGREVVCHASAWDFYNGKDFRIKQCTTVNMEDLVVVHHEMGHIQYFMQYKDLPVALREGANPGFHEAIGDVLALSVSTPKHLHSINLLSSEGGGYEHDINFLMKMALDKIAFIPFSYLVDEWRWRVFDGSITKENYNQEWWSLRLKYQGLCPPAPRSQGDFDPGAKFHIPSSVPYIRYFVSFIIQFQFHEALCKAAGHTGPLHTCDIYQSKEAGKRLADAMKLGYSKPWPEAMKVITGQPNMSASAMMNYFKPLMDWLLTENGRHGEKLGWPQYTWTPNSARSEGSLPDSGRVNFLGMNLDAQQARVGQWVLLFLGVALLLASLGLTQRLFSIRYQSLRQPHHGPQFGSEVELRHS
Summary of the method: (§1)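 Rabbit lung ACE (0.1 unit/mL final) in Tris-maleate buffer pH 7 (100 mM Tris, 50 mM NaCl, 10^-5 M ZnSO4). Analogue (final 0.5, 5 or 50 µM) preincubated with enzyme 30 min at 37 °C. NAcSD[3H]KP (tritium on lysine side chain) plus cold peptide, 5 µM final, then added for 30 min at 37 °C. Frozen at -80 °C and run on high-voltage paper electrophoresis. Residual labelled substrate radioactivity compared with t=0. Duplicates, mean of two experiments.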

[2] = target: T1, Angiotensin-converting enzyme (Oryctolagus cuniculus); test: In vitro stability of compound (5 uM) to inhibit NAcSDKP hydrolysis by rabbit lung Angiotensin I converting enzyme after 30 minutes incubation; summary of the method: as §1
[3] = target: T1, Angiotensin-converting enzyme (Oryctolagus cuniculus); test: In vitro stability of compound (50 uM) to inhibit NAcSDKP hydrolysis by rabbit lung Angiotensin I converting enzyme after 30 minutes incubation; summary of the method: as §1
[4] = target: T1, Angiotensin-converting enzyme (Oryctolagus cuniculus); test: In vitro stability of compound toward enzymatic degradation by rabbit lung Angiotensin I converting enzyme after 24 hr incubation
Summary of the method: (§2)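 Degradation assay: rabbit lung ACE preincubated 30 min at 37 °C in Tris-maleate pH 7 (100 mM Tris, 50 mM NaCl, 10^-5 M ZnSO4). Peptide then added at 50 µM final with enzyme at 0.1 unit/mL, 37 °C for 30 min or 24 h. Stopped with 1% TFA, then RP-HPLC at 215 nm. Residual intact peptide read from peak area against t=0 and a 5-50 calibration curve. Mean of two experiments in triplicate.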

[5] = target: T1, Angiotensin-converting enzyme (Oryctolagus cuniculus); test: In vitro stability of compound toward enzymatic degradation by rabbit lung Angiotensin I converting enzyme after 30 minutes incubation; summary of the method: as §2
[6] = target: T1, Angiotensin-converting enzyme (Oryctolagus cuniculus); test: In vitro stability of compound (51 uM) to inhibit NAcSDKP hydrolysis by rabbit lung Angiotensin I converting enzyme after 30 minutes incubation; summary of the method: as §1

Residual peptide [1] | Residual peptide [2] | Residual peptide [3] | Residual peptide [4] | Residual peptide [5] | Residual peptide [6] | SMILES
46% | 49.3% | 41.7% | 100% | 100% | – | CC(=O)N[C@@H](CO)C(=O)N[C@H](CN[C@@H](CCCCN)C(=O)N1CCC[C@H]1C(=O)O)CC(=O)O
– | – | – | – | 43.6% | – | CC(=O)N[C@@H](CO)C(=O)N[C@@H](CC(=O)O)C(=O)N[C@@H](CCCCN)C(=O)N1CCC[C@H]1C(=O)O (Ac-SDKP-OH)
47.3% | 48.8% | 50.3% | 99.4% | 99.7% | – | CC(=O)N[C@@H](CO)C(=O)N[C@@H](CC(=O)O)C(=O)N[C@@H](CCCCN)CN1CCC[C@H]1C(=O)O

More lines, now with the values behind:

SMILES | Residual peptide [1] | Residual peptide [2] | Residual peptide [3] | Residual peptide [4] | Residual peptide [5] | Residual peptide [6]
CC(=O)N[C@@H](CO)C(=O)N[C@@H](CC(=O)O)C(=O)N[C@@H](CCCCN)C(=O)N1CCC[C@H]1C(N)=O (Ac-SDKP-NH2) | 46% | 50.1% | 49.7% | 96.7% | 99.9% | –
CC(=O)N[C@@H](CO)C(=O)N[C@@H](CC(=O)O)C(=O)N[C@@H](CCCCN)C(=O)N1CCCC1 (Ac-Ser-Asp-Lys-Pyrrolidide) | – | – | – | 0% | 36.2% | –
CC(=O)N[C@@H](CO)CN[C@@H](CC(=O)O)C(=O)N[C@@H](CCCCN)C(=O)N1CCC[C@H]1C(=O)O | 46.9% | – | 46.7% | 97.6% | 99.7% | 54%
